ChEMBL document CHEMBL4052823, “Extra Sugar on Vancomycin: New Analogues for Combating Multidrug-Resistant Staphylococcus aureus and Vancomycin-Resistant Enterococci” (J Med Chem, 2018)
≈ marks a conversion by molar mass, not a printed value.

How the values were obtained:
Staphylococcus aureus [1] = experiment: Antibacterial activity against healthcare-associated methicillin-resistant/vancomycin-intermediate Staphylococcus aureus Mu50 after 24 hrs by broth microdilution method; assay type: functional; settings: Mu50, 24 h
Summary of the method: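 Broth microdilution in cation-adjusted Mueller-Hinton II broth. DMSO stocks were diluted in broth and twofold serially from 128 to 0.0625 μg/mL or lower. Each well was inoculated with ~10^5 CFU of exponential-phase bacteria and incubated at 37 °C for 24 h. MIC was the lowest concentration giving complete growth inhibition, read per CLSI. Growth controls contained broth plus DMSO.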

Staphylococcus aureus [2] = experiment: Antibacterial activity against vancomycin/methicillin-susceptible Staphylococcus aureus Newman […] after 24 hrs by broth microdilution method; assay type: functional
Summary of the method: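 Broth microdilution in cation-adjusted Mueller-Hinton II broth. […] Each well received ~10^5 CFU of exponential-phase bacteria and was incubated at 37 °C for 24 h. MIC was taken as the lowest concentration giving complete growth inhibition, interpreted per CLSI.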

SMILES | MIC90 (Staphylococcus aureus [1]) [µg/mL] | MIC90 (Staphylococcus aureus [2]) [µg/mL]
CCCCCCCCCCN[C@@]1(C)C[C@H](O[C@H]2[C@H](Oc3c4cc5cc3Oc3ccc(cc3Cl)[C@@H](O)[C@@H](NC(=O)[C@@H](CC(C)C)NC)C(=O)N[C@@H](CC(N)=O)C(=O)N[C@H]5C(=O)N[C@H]3C(=O)N[C@H](C(=O)N[C@H](C(=O)O)c5cc(O)c(CNCCCNC(=O)[C@H](O)[C@@H](O)[C@H](O)[C@H](O)CO)c(O)c5-c5cc3ccc5O)[C@H](O)c3ccc(c(Cl)c3)O4)O[C@H](CO)[C@@H](O)[C@@H]2O)O[C@@H](C)[C@H]1O | 0.5 (≈ 0.27 µM) | 0.12 (≈ 0.0647 µM)
C#Cc1ccc(CN[C@@]2(C)C[C@H](O[C@H]3[C@H](Oc4c5cc6cc4Oc4ccc(cc4Cl)[C@@H](O)[C@@H](NC(=O)[C@@H](CC(C)C)NC)C(=O)N[C@@H](CC(N)=O)C(=O)N[C@H]6C(=O)N[C@H]4C(=O)N[C@H](C(=O)N[C@H](C(=O)O)c6cc(O)c(CN[C@H]7C(O)O[C@H](CO)[C@H](O)[C@@H]7O)c(O)c6-c6cc4ccc6O)[C@H](O)c4ccc(c(Cl)c4)O5)O[C@H](CO)[C@@H](O)[C@@H]3O)O[C@@H](C)[C@H]2O)cc1 (some centres undefined) | 8 (≈ 4.56 µM) | 2 (≈ 1.14 µM)
CCc1ccc(CN[C@@]2(C)C[C@H](O[C@H]3[C@H](Oc4c5cc6cc4Oc4ccc(cc4Cl)[C@@H](O)[C@@H](NC(=O)[C@@H](CC(C)C)NC)C(=O)N[C@@H](CC(N)=O)C(=O)N[C@H]6C(=O)N[C@H]4C(=O)N[C@H](C(=O)N[C@H](C(=O)O)c6cc(O)c(CNCCO)c(O)c6-c6cc4ccc6O)[C@H](O)c4ccc(c(Cl)c4)O5)O[C@H](CO)[C@@H](O)[C@@H]3O)O[C@@H](C)[C@H]2O)cc1 | 4 (≈ 2.44 µM) | 2 (≈ 1.22 µM)
CCCCCCCCCCNCCN[C@@]1(C)C[C@H](O[C@H]2[C@H](Oc3c4cc5cc3Oc3ccc(cc3Cl)[C@@H](O)[C@@H](NC(=O)[C@@H](CC(C)C)NC)C(=O)N[C@@H](CC(N)=O)C(=O)N[C@H]5C(=O)N[C@H]3C(=O)N[C@H](C(=O)N[C@H](C(=O)O)c5cc(O)c(CNCCO[C@H]6O[C@H](CO)[C@@H](O)[C@H](O)[C@@H]6O)c(O)c5-c5cc3ccc5O)[C@H](O)c3ccc(c(Cl)c3)O4)O[C@H](CO)[C@@H](O)[C@@H]2O)O[C@@H](C)[C@H]1O | 2 (≈ 1.07 µM) | 1 (≈ 0.535 µM)
CCCCCCCCCN[C@@]1(C)C[C@H](O[C@H]2[C@H](Oc3c4cc5cc3Oc3ccc(cc3Cl)[C@@H](O)[C@@H](NC(=O)[C@@H](CC(C)C)NC)C(=O)N[C@@H](CC(N)=O)C(=O)N[C@H]5C(=O)N[C@H]3C(=O)N[C@H](C(=O)N[C@H](C(=O)O)c5cc(O)c(CNCCCNC(=O)[C@H](O)[C@@H](O)[C@H](O)[C@H](O)CO)c(O)c5-c5cc3ccc5O)[C@H](O)c3ccc(c(Cl)c3)O4)O[C@H](CO)[C@@H](O)[C@@H]2O)O[C@@H](C)[C@H]1O | 2 (≈ 1.09 µM) | 0.5 (≈ 0.272 µM)
CCCCCCCCCCNCCN[C@@]1(C)C[C@H](O[C@H]2[C@H](Oc3c4cc5cc3Oc3ccc(cc3Cl)[C@@H](O)[C@@H](NC(=O)[C@@H](CC(C)C)NC)C(=O)N[C@@H](CC(N)=O)C(=O)N[C@H]5C(=O)N[C@H]3C(=O)N[C@H](C(=O)N[C@H](C(=O)O)c5cc(O)c(CNCCO[C@@H]6O[C@H](CO)[C@H](O)[C@H](O)[C@H]6O)c(O)c5-c5cc3ccc5O)[C@H](O)c3ccc(c(Cl)c3)O4)O[C@H](CO)[C@@H](O)[C@@H]2O)O[C@@H](C)[C@H]1O | 2 (≈ 1.07 µM) | 0.5 (≈ 0.268 µM)
CN[C@H](CC(C)C)C(=O)N[C@H]1C(=O)N[C@@H](CC(N)=O)C(=O)N[C@H]2C(=O)N[C@H]3C(=O)N[C@H](C(=O)N[C@H](C(=O)O)c4cc(O)c(CNCCCNC(=O)[C@H](O)[C@@H](O)[C@H](O)[C@H](O)CO)c(O)c4-c4cc3ccc4O)[C@H](O)c3ccc(c(Cl)c3)Oc3cc2cc(c3O[C@@H]2O[C@H](CO)[C@@H](O)[C@H](O)[C@H]2O[C@H]2C[C@](C)(NCc3ccc4c(c3)OCC4)[C@H](O)[C@H](C)O2)Oc2ccc(cc2Cl)[C@H]1O | 8 (≈ 4.33 µM) | 4 (≈ 2.17 µM)
CCc1ccc(CN[C@@]2(C)C[C@H](O[C@H]3[C@H](Oc4c5cc6cc4Oc4ccc(cc4Cl)[C@@H](O)[C@@H](NC(=O)[C@@H](CC(C)C)NC)C(=O)N[C@@H](CC(N)=O)C(=O)N[C@H]6C(=O)N[C@H]4C(=O)N[C@H](C(=O)N[C@H](C(=O)O)c6cc(O)c(CNCCCNC(=O)[C@H](O)[C@@H](O)[C@H](O)[C@H](O)CO)c(O)c6-c6cc4ccc6O)[C@H](O)c4ccc(c(Cl)c4)O5)O[C@H](CO)[C@@H](O)[C@@H]3O)O[C@@H](C)[C@H]2O)cc1 | 8 (≈ 4.37 µM) | 4 (≈ 2.18 µM)
CN[C@H](CC(C)C)C(=O)N[C@H]1C(=O)N[C@@H](CC(N)=O)C(=O)N[C@H]2C(=O)N[C@H]3C(=O)N[C@H](C(=O)N[C@H](C(=O)O)c4cc(O)c(CNCCCNC(=O)[C@H](O)[C@@H](O)[C@H](O)[C@H](O)CO)c(O)c4-c4cc3ccc4O)[C@H](O)c3ccc(c(Cl)c3)Oc3cc2cc(c3O[C@@H]2O[C@H](CO)[C@@H](O)[C@H](O)[C@H]2O[C@H]2C[C@](C)(NCc3ccc(OCc4cccc(-c5ccccc5)c4C)c(Cl)c3)[C@H](O)[C@H](C)O2)Oc2ccc(cc2Cl)[C@H]1O | 1 (≈ 0.492 µM) | 0.5 (≈ 0.246 µM)
CCCCCOc1ccc(CN[C@@]2(C)C[C@H](O[C@H]3[C@H](Oc4c5cc6cc4Oc4ccc(cc4Cl)[C@@H](O)[C@@H](NC(=O)[C@@H](CC(C)C)NC)C(=O)N[C@@H](CC(N)=O)C(=O)N[C@H]6C(=O)N[C@H]4C(=O)N[C@H](C(=O)N[C@H](C(=O)O)c6cc(O)c(CNCCCNC(=O)[C@H](O)[C@@H](O)[C@H](O)[C@H](O)CO)c(O)c6-c6cc4ccc6O)[C@H](O)c4ccc(c(Cl)c4)O5)O[C@H](CO)[C@@H](O)[C@@H]3O)O[C@@H](C)[C@H]2O)cc1 | 2 (≈ 1.06 µM) | 1 (≈ 0.529 µM)
CN[C@H](CC(C)C)C(=O)N[C@H]1C(=O)N[C@@H](CC(N)=O)C(=O)N[C@H]2C(=O)N[C@H]3C(=O)N[C@H](C(=O)N[C@H](C(=O)O)c4cc(O)c(CNCCCNC(=O)[C@H](O)[C@@H](O)[C@H](O)[C@H](O)CO)c(O)c4-c4cc3ccc4O)[C@H](O)c3ccc(c(Cl)c3)Oc3cc2cc(c3O[C@@H]2O[C@H](CO)[C@@H](O)[C@H](O)[C@H]2O[C@H]2C[C@](C)(NCc3ccc(C#C[Si](C)(C)C)cc3)[C@H](O)[C@H](C)O2)Oc2ccc(cc2Cl)[C@H]1O | 2 (≈ 1.05 µM) | 1 (≈ 0.526 µM)
CCCCCCc1ccc(CN[C@@]2(C)C[C@H](O[C@H]3[C@H](Oc4c5cc6cc4Oc4ccc(cc4Cl)[C@@H](O)[C@@H](NC(=O)[C@@H](CC(C)C)NC)C(=O)N[C@@H](CC(N)=O)C(=O)N[C@H]6C(=O)N[C@H]4C(=O)N[C@H](C(=O)N[C@H](C(=O)O)c6cc(O)c(CNCCCNC(=O)[C@H](O)[C@@H](O)[C@H](O)[C@H](O)CO)c(O)c6-c6cc4ccc6O)[C@H](O)c4ccc(c(Cl)c4)O5)O[C@H](CO)[C@@H](O)[C@@H]3O)O[C@@H](C)[C@H]2O)cc1 | 0.5 (≈ 0.265 µM) | 0.12 (≈ 0.0636 µM)
C#Cc1ccc(CN[C@@]2(C)C[C@H](O[C@H]3[C@H](Oc4c5cc6cc4Oc4ccc(cc4Cl)[C@@H](O)[C@@H](NC(=O)[C@@H](CC(C)C)NC)C(=O)N[C@@H](CC(N)=O)C(=O)N[C@H]6C(=O)N[C@H]4C(=O)N[C@H](C(=O)N[C@H](C(=O)O)c6cc(O)c(CNCCCNC(=O)[C@H](O)[C@@H](O)[C@H](O)[C@H](O)CO)c(O)c6-c6cc4ccc6O)[C@H](O)c4ccc(c(Cl)c4)O5)O[C@H](CO)[C@@H](O)[C@@H]3O)O[C@@H](C)[C@H]2O)cc1 | 8 (≈ 4.38 µM) | 4 (≈ 2.19 µM)
CN[C@H](CC(C)C)C(=O)N[C@H]1C(=O)N[C@@H](CC(N)=O)C(=O)N[C@H]2C(=O)N[C@H]3C(=O)N[C@H](C(=O)N[C@H](C(=O)O)c4cc(O)c(CNCCCNC(=O)[C@H](O)[C@@H](O)[C@H](O)[C@H](O)CO)c(O)c4-c4cc3ccc4O)[C@H](O)c3ccc(c(Cl)c3)Oc3cc2cc(c3O[C@@H]2O[C@H](CO)[C@@H](O)[C@H](O)[C@H]2O[C@H]2C[C@](C)(NCc3ccc4ccccc4c3)[C@H](O)[C@H](C)O2)Oc2ccc(cc2Cl)[C@H]1O | 4 (≈ 2.16 µM) | 1 (≈ 0.539 µM)
CCCCCCCCCCNCCN[C@@]1(C)C[C@H](O[C@H]2[C@H](Oc3c4cc5cc3Oc3ccc(cc3Cl)[C@@H](O)[C@@H](NC(=O)[C@@H](CC(C)C)NC)C(=O)N[C@@H](CC(N)=O)C(=O)N[C@H]5C(=O)N[C@H]3C(=O)N[C@H](C(=O)N[C@H](C(=O)O)c5cc(O)c(CNCCCNC(=O)[C@H](O)[C@@H](O)[C@H](O[C@@H]6O[C@H](CO)[C@H](O)[C@H](O)[C@H]6O)[C@H](O)CO)c(O)c5-c5cc3ccc5O)[C@H](O)c3ccc(c(Cl)c3)O4)O[C@H](CO)[C@@H](O)[C@@H]2O)O[C@@H](C)[C@H]1O | 1 (≈ 0.486 µM) | 0.25 (≈ 0.121 µM)
CN[C@H](CC(C)C)C(=O)N[C@H]1C(=O)N[C@@H](CC(N)=O)C(=O)N[C@H]2C(=O)N[C@H]3C(=O)N[C@H](C(=O)N[C@H](C(=O)O)c4cc(O)c(CNCCCNC(=O)[C@H](O)[C@@H](O)[C@H](O)[C@H](O)CO)c(O)c4-c4cc3ccc4O)[C@H](O)c3ccc(c(Cl)c3)Oc3cc2cc(c3O[C@@H]2O[C@H](CO)[C@@H](O)[C@H](O)[C@H]2O[C@H]2C[C@](C)(NCc3ccc(-c4ccncc4)cc3)[C@H](O)[C@H](C)O2)Oc2ccc(cc2Cl)[C@H]1O | 4 (≈ 2.13 µM) | 1 (≈ 0.532 µM)
CCCCCCCCCC(=O)N[C@@]1(C)C[C@H](O[C@H]2[C@H](Oc3c4cc5cc3Oc3ccc(cc3Cl)[C@@H](O)[C@@H](NC(=O)[C@@H](CC(C)C)NC)C(=O)N[C@@H](CC(N)=O)C(=O)N[C@H]5C(=O)N[C@H]3C(=O)N[C@H](C(=O)N[C@H](C(=O)O)c5cc(O)c(CNCCCNC(=O)[C@H](O)[C@@H](O)[C@H](O)[C@H](O)CO)c(O)c5-c5cc3ccc5O)[C@H](O)c3ccc(c(Cl)c3)O4)O[C@H](CO)[C@@H](O)[C@@H]2O)O[C@@H](C)[C@H]1O | 64 (≈ 34.3 µM) | 32 (≈ 17.1 µM)
